This is an account of results in the RNAGym collection of RNA variant scans (doi:10.1126/science.aae0568).

The labels stand for the following.
B1: tRNA (parent)
chain: GUUCCGUUGGCGUAAUGGUAACGCGUCUCCCUCCUAAGGAGAAGACUGCGGGUUCGAGUCCCGUACGGAACG

This sample holds only a part of the variants without activity. A value given as a limit tells only on which side of the number the result lay.

The data set covers variants of B1. Nature of the data set: yeast fitness relative to wild type (ratio to wild type); higher = fitter; tRNA-Arg(CCU), competitive growth, 37 C, YPD. In outline: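 Start and end populations of a pooled competition were compared by 100-nucleotide paired-end sequencing of gene amplicons. The Saccharomyces cerevisiae strains carried tRNA-Arg(CCU) gene variants at the native genomic locus, synthesised with a 3% per-site mutation rate at 69 sites, and competed in YPD at 37°C for 24 hours in six parallel replicates. Darwinian fitness relative to wild type was based on the change in genotype frequencies. Genotypes required ≥ 100 starting reads, and estimates < 0.5 were set to 0.5.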
Regarding A36C U47A G48C U54G C60G, the yeast fitness was at most 0.5. On to A36G C49U A70C, for which the yeast fitness was determined as 0.663.

As to A36C A37C A57C, the yeast fitness was at most 0.5. For A36C C61U A65U, the yeast fitness was at most 0.5. On to A36C A45C U54A A57U A65U, for which the yeast fitness was at most 0.5.

A36G A45C A69U: the yeast fitness was found to be 0.806. In the case of A36U C46G C62A A69C it was 0.562; in that of A36C G56A, 0.61.

With A36C G56C, the yeast fitness amounted to 0.793. As to U35C G41A A43C A57G, the yeast fitness came out at 0.501. A36U C55G: the yeast fitness was at most 0.5. With A36G U47A A69C, the yeast fitness amounted to 0.68.

A36G C66U: the yeast fitness was determined as 0.949. On to A36G C66A, for which the yeast fitness was 0.683.

As for A36U A42U C49U, the yeast fitness turned out to be 0.576. In the case of A36C A37G C55A it was 0.534.

In the case of A36C C49G C61G C62G, the yeast fitness is at most 0.5. In the case of A36G C61G A70C it was 0.661; in that of A36G G52A, 0.744; in that of A36G G52C, 0.674.

As to A36C A37C A65C, the yeast fitness was at most 0.5. With A36U C46G U54C C62A A69C, the yeast fitness is at most 0.5. Regarding A36C A37U G50C, the yeast fitness amounted to 0.576. For A36G A43U G48C, the yeast fitness came to 0.556. As for U35C G48A, the yeast fitness turned out to be 0.937. Turning to A36U A42C, the yeast fitness amounted to 0.595.

As to A36C C55U U59A, the yeast fitness was at most 0.5. Take A36G G68C A69U: the yeast fitness turned out to be 0.547.

With A36C A37G C49A A69U, the yeast fitness is at most 0.5. Regarding A36C U47A G48C C62G, the yeast fitness is at most 0.5.

A36G A37G A45C G51C U59G: the yeast fitness is at most 0.5.

In the case of A36C A45C C55G C62A G68A, the yeast fitness was 0.575.

For the variant U35G C46U, the yeast fitness stood at 0.628. With A36U A40U A65C C66U, the yeast fitness was at most 0.5. In the case of A36C G48C U53C A70C, the yeast fitness is at most 0.5. As for A36G U64A G67C, the yeast fitness was at most 0.5.

On to A36C C55U A65C, for which the yeast fitness amounted to 0.632.

As for A36U C62G, the yeast fitness amounted to 0.623. As to A36U C60A A70U, the yeast fitness was at most 0.5. Consider A36U A57G G63C, for which the yeast fitness is 0.563. On to A36G A37U A42U A70G, for which the yeast fitness is at most 0.5.

With A36G A65C G68C, the yeast fitness is at most 0.5. To A36U A37U A45U A65G belongs at most 0.5; to A36G C55U, 0.743; to A36C C55A, at most 0.5. For A36C C55G, the yeast fitness worked out at 0.556. Turning to U35C G67A, the yeast fitness worked out at 0.637.

For U35C G67C, the yeast fitness was 0.939. With A36G G44A C46U, the yeast fitness was found to be 0.992. Turning to A36U C46U G51A U64C, the yeast fitness was 0.597. Turning to A36G A42C A43U C46A, the yeast fitness came to 0.861. In the case of U35G G52C G63A, the yeast fitness stood at 0.551. In the case of A36G C49A, the yeast fitness is 0.799. For A36G C49G, the yeast fitness came out at 0.776.

With A36C U47A G48C C61U, the yeast fitness was at most 0.5. A36U C49U U54C: the yeast fitness is at most 0.5.

As for A36C A42C, the yeast fitness came out at 0.727. To A36C G52A C61A belongs at most 0.5. Take A36G U64A: the yeast fitness came out at 0.796.

On to A36U C66A, for which the yeast fitness is at most 0.5. Take A36C C55U G68C A70G: the yeast fitness is at most 0.5. For A36G C60U A70U, the yeast fitness is at most 0.5. Take U35C C61A: the yeast fitness was at most 0.5. With U35C C61U, the yeast fitness was determined as 0.968. To A36C U59A belongs 0.569. Take A36C G41C: the yeast fitness is 0.579. On to A36C G39C A65C, for which the yeast fitness was determined as 0.598.

For U35C G48C C55U G56A, the yeast fitness was found to be 0.573.

Regarding A36G G48A U53G, the yeast fitness is at most 0.5. On to A36G A37G G58C, for which the yeast fitness worked out at 0.649. Consider A36C C61G A70C, for which the yeast fitness is 0.569. In the case of A36C C61A it was 0.523; in that of A36C G63C, 0.558; in that of A36G A42U U53C, at most 0.5. Turning to U35C G39C U47A, the yeast fitness is at most 0.5.

On to A36C G41C C61U, for which the yeast fitness is at most 0.5. As to U35C G51C C55U, the yeast fitness was at most 0.5. Take A36C G38A U54C G58A: the yeast fitness is at most 0.5.

With A36G C61U, the yeast fitness came to 0.891. As for A36G C61A, the yeast fitness amounted to 0.766. In the case of A36G A45C it was 1.01. Consider A36G A45U, for which the yeast fitness came out at 1.04. With A36G A45G, the yeast fitness is 0.944. Turning to U35C C61A G67C, the yeast fitness was at most 0.5. U35G A69U: the yeast fitness stood at 0.769.

On to A36C U54A C61G, for which the yeast fitness was 0.635. Regarding A36C A42U A43G A70G, the yeast fitness is at most 0.5. Turning to A36U G39A A42C G50U G63A, the yeast fitness came out at 0.535.

With A36G G58C, the yeast fitness was found to be 0.943. As for A36G G58A, the yeast fitness was found to be 0.898.

As for A36U C62G G63A, the yeast fitness was 0.569. On to A36G C55A G67C, for which the yeast fitness was at most 0.5. As to U35C G58A, the yeast fitness worked out at 0.77. For the variant U35G A65G, the yeast fitness was determined as 0.573. Take A36C A40G: the yeast fitness is 0.566.

As for A36G A42G C46G, the yeast fitness came out at 0.698.

Take A36G C60U C61U: the yeast fitness was 0.625. Consider A36G G48A C49G, for which the yeast fitness came to 0.63.

As to A36U A40C C62U A65C, the yeast fitness was at most 0.5. To A36C U53G belongs at most 0.5; to A36U C49G G52C, at most 0.5; to U35G A43U, 0.707. Regarding U35G A43C, the yeast fitness was determined as 0.583. On to A36C A45C G48A G52C G68A, for which the yeast fitness was at most 0.5.

Regarding A36C A45U, the yeast fitness amounted to 0.591. As to A36G A42C G68C, the yeast fitness was determined as 0.608. With A36G C60A C61G A65U, the yeast fitness was at most 0.5. Consider U35C G48A C60A, for which the yeast fitness worked out at 0.648. Turning to U35C C62A A69U, the yeast fitness came to 0.551.

In the case of U35G G68C, the yeast fitness turned out to be 0.619. To A36G G48A C49G U59A belongs at most 0.5; to A36G C55G A65G, at most 0.5. In the case of A36C G44A A70C, the yeast fitness was at most 0.5.

Consider A36G G38C, for which the yeast fitness worked out at 0.719.

Regarding A36C A69C, the yeast fitness was found to be 0.644.

With A36C G50C, the yeast fitness was determined as 0.54. U35C U59C A69U: the yeast fitness was 0.749. Consider A36G U59C A69U, for which the yeast fitness was 0.783. As for A36C U59C A65G, the yeast fitness is at most 0.5. On to U35C C60U C66U, for which the yeast fitness is at most 0.5. For the variant A36G C46U A57C, the yeast fitness is at most 0.5.

Regarding A36U G39A A45G, the yeast fitness was at most 0.5. To A36G C46U belongs 0.952; to A36G C46G C49U, 0.763.

Turning to A36C A40U A57C, the yeast fitness came out at 0.52. Turning to A36G G56C, the yeast fitness amounted to 0.686. To A36G G56A belongs 1.01; to A36U A45C C49G G67A, 0.548. Consider A36G G50C U64C, for which the yeast fitness is 1.18. Consider A36C C46A C49U, for which the yeast fitness was determined as 0.562. In the case of A36C A40U A70U, the yeast fitness was at most 0.5. Turning to U35C C55G A57G, the yeast fitness came to 0.606. For U35C C61A A69U, the yeast fitness is at most 0.5. On to A36G C49U G58C, for which the yeast fitness turned out to be 0.655. In the case of A36G A42G A70G it was 0.54; in that of A36G C55A A69U, 0.635; in that of A36G A65U A70C, 0.684. With A36G C62A G63C, the yeast fitness was at most 0.5. Consider A36G C46U A69U, for which the yeast fitness came out at 0.841. With A36G G38C G52C A57U A69U A70G, the yeast fitness is at most 0.5. As for A36G G41A C60G A65G, the yeast fitness was at most 0.5. A36G A42G C46G G68C: the yeast fitness is at most 0.5. Take A36U A45U G52C: the yeast fitness was at most 0.5. For A36G A43C A45G, the yeast fitness came out at 0.906. With A36C A57C C61U A69C, the yeast fitness was at most 0.5.

In the case of A36U C49G A69U, the yeast fitness is at most 0.5. Regarding A36U A45U, the yeast fitness is 0.728.

On to A36U A45C, for which the yeast fitness was found to be 0.6. For the variant U35C U47G C62U A65U, the yeast fitness was at most 0.5. As to A36G A45U A65U, the yeast fitness came out at 0.572. In the case of U35C G52C it was at most 0.5.

Consider A36U C61U A65U, for which the yeast fitness was at most 0.5. For A36C A43U U47A U54A, the yeast fitness was at most 0.5. Turning to A36G C49U C61U, the yeast fitness stood at 0.654.

Take A36U C49G U54A A57C G68A: the yeast fitness is at most 0.5. U35G U64C A70G: the yeast fitness is at most 0.5. In the case of A36U A45U C46U U53C it was at most 0.5. Consider A36U C46A C66A, for which the yeast fitness was at most 0.5. Turning to A36G A43G C62A, the yeast fitness amounted to 0.553. Take A36G C55A C66A: the yeast fitness was at most 0.5. In the case of U35C A70G it was 0.781; in that of U35C A70U, 0.812. In the case of U35C U59A it was 0.878.

As for A36C A42U A43G G63C A69U, the yeast fitness is at most 0.5. In the case of U35C C46U C55G it was 0.507; in that of A36U A70C, 0.799.

Consider A36U A70G, for which the yeast fitness was determined as 0.607.
